Legend:
Assay type in all cases: cell-based
[1] = biological target: T1, mEAG1 channel (Mus musculus, UniProt Q60603); assay: Inside-out patch-clamp of wild-type mEAG1 channels expressed in Xenopus oocytes
T1 sequence (Q60603 1-989): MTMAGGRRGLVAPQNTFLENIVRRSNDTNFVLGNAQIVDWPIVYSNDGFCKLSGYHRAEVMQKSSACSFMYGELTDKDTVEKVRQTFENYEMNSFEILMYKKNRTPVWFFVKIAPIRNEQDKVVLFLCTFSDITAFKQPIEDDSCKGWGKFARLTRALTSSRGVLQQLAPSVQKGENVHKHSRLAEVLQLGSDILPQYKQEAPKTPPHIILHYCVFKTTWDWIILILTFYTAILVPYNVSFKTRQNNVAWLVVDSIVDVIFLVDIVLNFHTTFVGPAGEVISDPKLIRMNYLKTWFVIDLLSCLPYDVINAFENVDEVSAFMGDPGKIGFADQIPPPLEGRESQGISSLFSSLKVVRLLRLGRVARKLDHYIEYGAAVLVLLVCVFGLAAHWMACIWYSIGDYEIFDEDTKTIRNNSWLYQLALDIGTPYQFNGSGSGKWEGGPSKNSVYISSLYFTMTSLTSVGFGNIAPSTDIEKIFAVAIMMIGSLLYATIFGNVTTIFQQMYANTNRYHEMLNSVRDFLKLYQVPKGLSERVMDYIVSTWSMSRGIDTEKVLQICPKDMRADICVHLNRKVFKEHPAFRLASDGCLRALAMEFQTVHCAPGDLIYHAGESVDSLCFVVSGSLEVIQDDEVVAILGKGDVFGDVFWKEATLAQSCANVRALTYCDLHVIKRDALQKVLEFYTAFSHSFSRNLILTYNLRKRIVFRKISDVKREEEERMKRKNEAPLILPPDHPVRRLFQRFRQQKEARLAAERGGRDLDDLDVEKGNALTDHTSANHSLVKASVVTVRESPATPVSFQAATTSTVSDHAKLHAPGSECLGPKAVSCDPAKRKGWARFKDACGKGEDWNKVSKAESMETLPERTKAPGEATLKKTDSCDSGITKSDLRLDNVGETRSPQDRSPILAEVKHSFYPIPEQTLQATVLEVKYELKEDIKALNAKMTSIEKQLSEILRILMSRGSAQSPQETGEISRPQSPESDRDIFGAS

[2] = biological target: T1, mEAG1 channel; assay: Outside-out patch-clamp of mEAG1 channels expressed in Xenopus oocytes; conditions: 10 µM fisetin; outside-out patches; n = 4
In short: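 Outside-out patches were excised from Xenopus oocytes expressing mouse EAG1. Bath and pipette solutions were 130 mM KCl, 10 mM HEPES, 0.2 mM EDTA, pH 7.2. Patches were exposed to 10 µM flavonoid. The shift in V1/2 was taken from Boltzmann fits of tail-current conductance–voltage relationships.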

[3] = biological target: T2, mEAG1 Δ821–989 channels (Mus musculus, UniProt Q60603); assay: Inside-out patch-clamp of post-CNBHD deletion mutant channels; conditions: with 30 µM fisetin
T2 sequence (Q60603 1-820): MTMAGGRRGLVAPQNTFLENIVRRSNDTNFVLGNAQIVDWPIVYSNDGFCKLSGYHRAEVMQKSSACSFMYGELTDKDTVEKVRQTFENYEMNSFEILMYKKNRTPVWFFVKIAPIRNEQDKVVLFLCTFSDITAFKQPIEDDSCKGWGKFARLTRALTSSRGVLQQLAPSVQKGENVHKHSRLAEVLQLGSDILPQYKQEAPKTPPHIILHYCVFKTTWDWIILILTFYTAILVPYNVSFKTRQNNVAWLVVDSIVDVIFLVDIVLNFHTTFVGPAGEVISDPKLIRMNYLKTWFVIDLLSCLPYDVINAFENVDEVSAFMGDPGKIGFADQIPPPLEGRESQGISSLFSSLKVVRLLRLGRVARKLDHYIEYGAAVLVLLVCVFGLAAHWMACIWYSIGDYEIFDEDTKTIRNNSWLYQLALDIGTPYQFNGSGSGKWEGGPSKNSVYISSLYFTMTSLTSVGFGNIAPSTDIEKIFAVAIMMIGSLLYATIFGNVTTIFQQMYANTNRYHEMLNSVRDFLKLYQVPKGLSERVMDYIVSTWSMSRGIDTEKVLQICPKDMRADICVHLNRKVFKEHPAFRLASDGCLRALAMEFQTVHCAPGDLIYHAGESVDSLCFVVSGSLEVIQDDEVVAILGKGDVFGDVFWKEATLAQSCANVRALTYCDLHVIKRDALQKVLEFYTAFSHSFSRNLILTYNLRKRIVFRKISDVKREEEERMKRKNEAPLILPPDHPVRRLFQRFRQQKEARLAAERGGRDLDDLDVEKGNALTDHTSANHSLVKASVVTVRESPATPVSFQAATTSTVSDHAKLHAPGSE
In short: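 mEAG1 mutant cRNA was injected into defolliculated Xenopus oocytes, and the vitelline membrane was removed. Inside-out patches were bathed in symmetric 130 mM KCl, 10 mM HEPES, 0.2 mM EDTA, pH 7.2, holding at −100 mV. Steps of 0.1 s from −140 to +50 mV (10-mV increments) were followed by −120 mV tails, without or with 30 µM flavonoid. Peak tails were normalized and Boltzmann-fitted. Deactivation time constant came from single-exponential fits of the −120 mV tail after +50 mV; two-tailed t test.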

O=c1c(O)c(-c2ccc(O)c(O)c2)oc2cc(O)ccc12 [Fisetin, 2-(3,4-dihydroxyphenyl)-3,7-dihydroxychromen-4-one]
Hill coefficient, deactivation time constant versus fisetin plot [1]: 1.2 | Hill coefficient, ΔV1/2 versus fisetin plot [1]: 2.2 | effect on mEAG1 currents at high concentration ([1]; concentrations of 100 µM and higher): inhibited mEAG1 currents | time constant of deactivation ([1]; with 30 µM fisetin, at −120 mV after step to +50 mV, 4.5 ± 0.8 ms without, n = 6): 7.2 ± 1.0 ms | time constant of deactivation (single tail current of Fig. 3 C) ([1]; with 30 µM fisetin, tail current at −120 mV after step to 50 mV, 5.3 ms before): 13.9 ms | V1/2 of the conductance–voltage relationship ([1]; with 30 µM fisetin, −41.9 ± 4.1 mV without, n = 6): −55.4 ± 3.7 mV | shift of the conductance–voltage relationship [2]: −8.1 ± 2.3 mV | rate (time constant) of deactivation ([3]; at −120 mV, 3.4 ± 0.7 ms without, n = 4): 6.7 ± 2.2 ms | time constant of deactivation (tail currents of Fig. 5 F) ([3]; tail at −120 mV after step to +50 mV, 5.2 ms without): 13.4 ms | V1/2 (Boltzmann fit of the averaged conductance–voltage relationship) ([3]; −31.9 mV without, Fig. 5 E): −50.6 mV | V1/2 of the conductance–voltage relationship ([3]; −36.4 ± 2.5 mV without, n = 4): −51.1 ± 6.0 mV

Reference: paper PMC3581696 (The Journal of General Physiology, 2013)
